Active and inactive are the calls of the source. The rule behind the calls is not given here.
Tests used:
[1] = tested on: Rattus norvegicus; experiment: Hypotensive activity in po dosed spontaneously hypertensive Wistar-Okamoto rat assessed as dose required to cause 30 mmHg fall of blood pressure administered for 5 days; format: functional; details: 120 h, read-out: MED
[2] = tested on: Rattus norvegicus; experiment: Hypotensive activity in spontaneously hypertensive Wistar-Okamoto rat assessed as maximum change in mean blood pressure at 0.01 mg/kg, po relative to control; format: functional
Method in brief: (§1)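 Spontaneously hypertensive Wistar-Okamoto rats, five per dose, received compound orally, dissolved or suspended in 0.5% carboxymethylcellulose. Blood pressure was measured indirectly by tail cuff in restrained conscious rats before dosing and at 2, 4, 6, 8, 12 and 24 h. Maximum change was measured after a single administration and given as mean ± error.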

[3] = tested on: Rattus norvegicus; experiment: Hypotensive activity in spontaneously hypertensive Wistar-Okamoto rat assessed as maximum change in mean blood pressure at 0.05 mg/kg, po relative to control; format: functional; method in brief: as §1
[4] = tested on: Rattus norvegicus; experiment: Hypotensive activity in spontaneously hypertensive Wistar-Okamoto rat assessed as maximum change in mean blood pressure at 0.1 mg/kg, po relative to control; format: functional; method in brief: as §1
[5] = tested on: Rattus norvegicus; experiment: Hypotensive activity in spontaneously hypertensive Wistar-Okamoto rat assessed as time required for persistence of hypotensive effect at 0.01 mg/kg, po; format: functional
Method in brief: (§2)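 SHR (Wistar-Okamoto), five per dose, were given an oral dose in 0.5% carboxymethylcellulose. Indirect cuff pressure in restrained conscious rats was read before dosing and at 2, 4, 6, 8, 12 and 24 h. Duration (h) was scored while pressure remained 15 mmHg or more below the initial reading.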

[6] = tested on: Rattus norvegicus; experiment: Hypotensive activity in spontaneously hypertensive Wistar-Okamoto rat assessed as time required for persistence of hypotensive effect at 0.05 mg/kg, po; format: functional; method in brief: as §2
[7] = tested on: Rattus norvegicus; experiment: Hypotensive activity in spontaneously hypertensive Wistar-Okamoto rat assessed as time required for persistence of hypotensive effect at 0.1 mg/kg, po; format: functional; method in brief: as §2
[8] = tested on: Canis familiaris; experiment: Hypotensive activity in conscious renal hypertensive dog assessed as maximum change in mean blood pressure at 0.05 mg/kg, po measured for 8 hrs relative to control; format: functional, Canis lupus familiaris
Method in brief: (§3)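 Renal hypertensive dogs, conscious, dosed orally in soft gelatin capsules, three dogs per dose. Mean blood pressure was taken indirectly with an Arteriosonde, standing animals in a semi-insonorized room, just before dosing and then hourly for 8 h. Maximum change was measured after a single administration and given as mean ± error.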

[9] = tested on: Canis familiaris; experiment: Hypotensive activity in conscious renal hypertensive dog assessed as maximum change in mean blood pressure at 0.1 mg/kg, po measured for 8 hrs relative to control; format: functional, Canis lupus familiaris; method in brief: as §3
[10] = tested on: Canis familiaris; experiment: Hypotensive activity in conscious renal hypertensive dog assessed as time required for persistence of hypotensive effect at 0.05 mg/kg, po measured for 8 hrs; format: functional, Canis lupus familiaris
Method in brief: (§4)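 Conscious renal hypertensive dogs received single oral doses in soft gelatin capsules, three per dose. Indirect standing blood pressure was read before dosing and hourly to 8 h. Duration (h) was the time the pressure stayed 15 mmHg or more below the initial value, which was taken as persistence of the hypotensive effect.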

[11] = tested on: Canis familiaris; experiment: Hypotensive activity in conscious renal hypertensive dog assessed as time required for persistence of hypotensive effect at 0.1 mg/kg, po measured for 8 hrs; format: functional, Canis lupus familiaris; method in brief: as §4
[12] = tested on: Rattus norvegicus; experiment: Hypotensive activity in po dosed spontaneously hypertensive Wistar-Okamoto rat relative to guancydine; format: functional
[13] = organism: Felis catus; experiment: Hypotensive activity in decerebrated cat; format: functional, organism-based
[14] = tested on: Rattus norvegicus; experiment: Toxicity in rat assessed as change in cardiac noradrenaline level at 1 mg/kg; format: organism-based, Heart; set-up: dose 1 mg/kg; details: in vivo
Method in brief: (§5)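 Rats were given single or repeated (5 days) administration, and cardiac noradrenaline levels were measured.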

[15] = tested on: Rattus norvegicus; experiment: Toxicity in rat assessed as change in cardiac noradrenaline level at 1 mg/kg for 5 days; format: organism-based, Heart; set-up: dose 1 mg/kg; details: in vivo, 120 h; method in brief: as §5
[16] = organism: Rattus norvegicus; experiment: Toxicity in rat assessed as effect on contraction of nictitating membranes by preganglionic stimulation; format: organism-based, Nictitating membrane; details: in vivo
[17] = tested on: Rattus norvegicus; experiment: Hypotensive activity in spontaneously hypertensive Wistar-Okamoto rat assessed as maximum change in mean blood pressure at 2.5 mg/kg, po relative to control; format: functional; method in brief: as §1
[18] = tested on: Rattus norvegicus; experiment: Hypotensive activity in spontaneously hypertensive Wistar-Okamoto rat assessed as maximum change in mean blood pressure at 0.5 mg/kg, po relative to control; format: functional; method in brief: as §1
[19] = tested on: Rattus norvegicus; experiment: Hypotensive activity in spontaneously hypertensive Wistar-Okamoto rat assessed as maximum change in mean blood pressure at 1 mg/kg, po relative to control; format: functional; method in brief: as §1
[20] = tested on: Rattus norvegicus; experiment: Hypotensive activity in spontaneously hypertensive Wistar-Okamoto rat assessed as time required for persistence of hypotensive effect at 2.5 mg/kg, po; format: functional; method in brief: as §2
[21] = tested on: Rattus norvegicus; experiment: Hypotensive activity in spontaneously hypertensive Wistar-Okamoto rat assessed as time required for persistence of hypotensive effect at 0.5 mg/kg, po; format: functional; method in brief: as §2
[22] = tested on: Rattus norvegicus; experiment: Hypotensive activity in spontaneously hypertensive Wistar-Okamoto rat assessed as time required for persistence of hypotensive effect at 1 mg/kg, po; format: functional; method in brief: as §2
[23] = tested on: Canis familiaris; experiment: Hypotensive activity in conscious renal hypertensive dog assessed as maximum change in mean blood pressure at 0.25 mg/kg, po measured for 8 hrs relative to control; format: functional, Canis lupus familiaris; method in brief: as §3
[24] = tested on: Canis familiaris; experiment: Hypotensive activity in conscious renal hypertensive dog assessed as maximum change in mean blood pressure at 0.5 mg/kg, po measured for 8 hrs relative to control; format: functional, Canis lupus familiaris; method in brief: as §3
[25] = tested on: Canis familiaris; experiment: Hypotensive activity in conscious renal hypertensive dog assessed as maximum change in mean blood pressure at 1 mg/kg, po measured for 8 hrs relative to control; format: functional, Canis lupus familiaris; method in brief: as §3
[26] = tested on: Canis familiaris; experiment: Hypotensive activity in conscious renal hypertensive dog assessed as time required for persistence of hypotensive effect at 0.25 mg/kg, po measured for 8 hrs; format: functional, Canis lupus familiaris; method in brief: as §4
[27] = tested on: Canis familiaris; experiment: Hypotensive activity in conscious renal hypertensive dog assessed as time required for persistence of hypotensive effect at 0.5 mg/kg, po measured for 8 hrs; format: functional, Canis lupus familiaris; method in brief: as §4
[28] = tested on: Canis familiaris; experiment: Hypotensive activity in conscious renal hypertensive dog assessed as time required for persistence of hypotensive effect at 1 mg/kg, po measured for 8 hrs; format: functional, Canis lupus familiaris; method in brief: as §4
[29] = tested on: Rattus norvegicus; experiment: Toxicity in rat assessed as change in cardiac noradrenaline level at 0.1 mg/kg; format: organism-based, Heart; set-up: dose 0.1 mg/kg; details: in vivo; method in brief: as §5
[30] = tested on: Rattus norvegicus; experiment: Toxicity in rat assessed as change in cardiac noradrenaline level at 0.1 mg/kg for 5 days; format: organism-based, Heart; set-up: dose 0.1 mg/kg; details: in vivo, 120 h; method in brief: as §5
[31] = Toxicity in po dosed mouse assessed as mortality after 7 days; details: in vivo
[32] = Toxicity in po dosed Sprague-Dawley rat assessed as mortality after 7 days; format: organism-based; details: in vivo

SMILES	minimal effective dose [1] [mg/kg]	Activity [2] [mmHg]	Activity [3] [mmHg]	Activity [4] [mmHg]	Time [5] [h]	Time [6] [h]	Time [7] [h]	Activity [8] [mmHg]	Activity [9] [mmHg]	Time [10] [h]	Time [11] [h]	fold change (FC) [12]	Activity [13]	Activity [16]	Activity [23] [mmHg]	Time [26] [h]	LD50 at 168 h [31] [mg/kg]	other results
CCC(C)(C)/N=C(\NC#N)Nc1cccnc1	0.1	-27	-72	>-100	2	4	4	-41	-69	4	>6	100	Active	–	–	–	–	–
CC(N/C(=N\C#N)Nc1ccncc1)C(C)(C)C (configuration not stated) [PINACIDIL ANHYDROUS]	0.5	–	–	–	–	–	–	–	–	–	–	–	Active	Non-toxic	-26	4	–	Activity [14]: Non-toxic; Activity [15]: Non-toxic; Activity [17]: -79 mmHg; Activity [18]: -34 mmHg; Activity [19]: -68 mmHg; Time [20]: >12 h; Time [21]: 8 h; Time [22]: >12 h; Activity [24]: -43 mmHg; Activity [25]: -67 mmHg; Time [27]: 6 h; Time [28]: >8 h
CC(C)(C)/N=C(/NC#N)Nc1cccnc1	0.1	-26	-37	-72	4	6	>8	-25	-45	2	4	100	Active	Non-toxic	-62	6	> 1000	Activity [29]: Non-toxic; Activity [30]: Non-toxic; LD50 at 168 h [32]: 278 mg/kg
CC(C)/N=C(\NC#N)Nc1cccnc1	2.5	–	–	–	–	–	–	–	–	–	–	–	–	–	–	–	> 1000	–

— ChEMBL document CHEMBL3272224, “Synthesis and hypotensive activity of N-alkyl-N"-cyano-N'-pyridylguanidines” (J Med Chem, 1978)
